CSN inh: blocks human CSN-mediated cullin deneddylation | Q92905 | Purified CSN, SCF-Nedd8-OG deneddylation, fluorescence polarization | inhibition, % at 12.5 µM | hit rate 0.38% among 360,000 | AID 651999;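 active = pattern-corrected inhibition above about 35%, with an unprinted fluorescence ratio check between 0.5 and 1.5, limit read from the data, passing the limit was not always enough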;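 also: 0% = enzyme with substrate and 100% = substrate without enzyme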
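Material: human Csn5 produced in HEK293T cells; Input: enzyme 0.24 nM; Reagent: SCFSkp2-Nedd8OG substrate at 10 nM final; Dosing: 12.5 µM compound; Incubation: 90 min reaction at room temperature; Detection: fluorescence polarization of the substrate; Evaluation: % inhibition of substrate cleavage by Csn5; Control set: substrate-only high control, full reaction low control.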
Rpn11 block: blocks the human proteasome subunit Rpn11; human 26S proteasome, Ub4-pepOG fluorescence polarization; 20S core pre-blocked with epoxomicin; O00487; inhibition, % at 20 µM; hit rate 0.59% among 360,000;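 active = inhibition at 20 µM, scaled to each plate's controls, above about 33%, limit read from the data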
Target sequence (O00487 whole entry, looked up): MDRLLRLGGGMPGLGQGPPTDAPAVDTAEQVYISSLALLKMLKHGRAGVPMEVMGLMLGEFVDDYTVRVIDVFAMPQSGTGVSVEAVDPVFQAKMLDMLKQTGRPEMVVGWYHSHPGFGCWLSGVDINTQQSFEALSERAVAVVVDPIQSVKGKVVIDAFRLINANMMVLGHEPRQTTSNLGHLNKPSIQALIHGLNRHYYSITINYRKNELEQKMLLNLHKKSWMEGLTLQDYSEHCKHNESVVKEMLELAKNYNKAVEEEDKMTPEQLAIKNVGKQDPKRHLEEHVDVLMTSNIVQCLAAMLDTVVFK
Myeloid diff 2: compounds promoting myeloid differentiation; calls only at 10 µM; hit rate 1% among 360,000; ER-HoxA9 myeloid progenitors, lysozyme-GFP differentiation, flow cytometry; AID 624256;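 active = normalized GFP-positive differentiation at or above the plate's own cutoff, the solvent-only control mean plus 3 SD; inconclusive = no clear call, values can overlap the other calls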;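 also: cells exposed to compound for four days before flow analysis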
HNF4A DNA FP: change in binding of human HNF4 alpha to DNA; HNF4a-FITC DNA binding, fluorescence polarization, 1 h; activity change, % at 10 µM; hit rate 0.3% among 360,000; AID 1224865; in the data active = activity change above about 30%, passing the limit was not always enough
TPT1 inh: inhibitors of Candida albicans tRNA 2'-phosphotransferase TPT1; recombinant caTPT1, FP RNA substrate dephosphorylation; inhibition, % at 5 µM; hit rate 0.81% among 300,000; AID 1962;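 active = inhibition above the mean of all tested compounds plus 3 SD, set per screening campaign, cut at about 24% in these data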;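 also: plate controls were DMSO alone for no effect and ferristatin control at 100 nM for full effect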
TPT1 inh confirm: confirmation of Candida albicans TPT1 inhibitors; shares compounds with TPT1 inh; recombinant caTPT1, fluorescence polarization, RNase T1 coupled; inhibition, % at 5 µM; hit rate 74% among 2,400; AID 2149;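 active = inhibition above the primary screen limit, the mean inhibition of all tested compounds plus 3 SD, cut at about 25% in these data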
RNase T1 counter: RNase T1 inhibition in TPT1 counter-screen. shares compounds with TPT1 inh. RNase T1 cleavage, fluorescence polarization, 1536-well. inhibition, % at 5 µM. hit rate 83% among 2,400. AID 2153;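 active = inhibition above the solvent-only control well mean plus 3 SD, limit set per screening run, cut at about 23% in these data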;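 also: plate controls were DMSO wells with enzyme for no effect and wells without RNase T1 for full effect; inhibitors block cleavage so intact labeled substrate keeps polarization high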
Target sequence (P00651 whole entry, looked up): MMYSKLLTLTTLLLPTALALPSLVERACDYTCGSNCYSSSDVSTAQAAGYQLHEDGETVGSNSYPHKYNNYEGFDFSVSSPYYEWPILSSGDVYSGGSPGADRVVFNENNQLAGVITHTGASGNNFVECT
* marks the source's active call; other numbers are inactive results; i = inactive; ? = inconclusive; · = no result given; + = active, no number. This is a sample that favours compounds with a hit; in the whole collection about 2.3% have one here.

SMILES	CSN inh	Rpn11 block	Myeloid diff 2	HNF4A DNA FP	TPT1 inh	TPT1 inh confirm	RNase T1 counter
CC1=CC(=O)C=CC1=Nc1ccc(N(C)C)cc1	2.8	-3.9	?	2.2	·	·	·
CCCCc1c(Cc2cccc(F)c2)ncn1CCc1ccccc1OC	-2.4	·	i	-1.3	·	·	·
N#CC1=C(N)SC(N)=C(C#N)C1c1c(Cl)cccc1Cl	78.3	·	i	77.0	47.4*	21.9	27.9*
COC(=O)c1ccc(C2C(C(=O)c3cc4ccccc4o3)=C(O)C(=O)N2c2cc(C)on2)cc1 (stereo unspecified)	17.6	29.5	i	8.1	43.9*	15.7	25.5*
Cn1c(-c2ccccc2)c(Sc2ccccc2)c2cc(-c3ccc4[nH]ccc4c3)ccc21	-0.5	·	i	-1.2	·	·	·
Cc1ccc(NC(=O)CCc2nnc3ccc(N4CCC5(CC4)OCCO5)nn23)cc1F	-0.1	4.7	i	-1.0	-1.4	·	·
Cc1ccc(-c2ccc(CCC(=O)O)n2-c2ccc(O)cc2)cc1	0.6	-6.3	i	-1.5	6.8	·	·
Cc1ccc(/C=C2/C(=O)ON=C2c2ccccc2)o1	16.7	12.9	i	-6.3	33.7*	16.7	25.2*
CN(c1ccccc1)c1ccc(/C=C/[N+](=O)[O-])cc1	6.0	20.1	?	1.8	41.9*	54.7*	71.4*
Cc1ccc(CN2C(=O)CSCC2(C)C(=O)Nc2c(C)cccc2C)cc1 (stereo unspecified)	0.2	·	i	7.2	·	·	·
Cc1cc(C)cc(N=Cc2[nH]c3ccc(Br)c(Cl)c3c2O)c1	-10.8	18.1	i	27.3	120.5*	110.6*	111.0*
COC(=O)CNC(=O)c1sc2ncn(CC(=O)Nc3ccc(C)c(Cl)c3)c(=O)c2c1C	2.6	1.7	i	3.0	-0.1	·	·
COc1ccc(Nc2nc(-c3ccc(OC)cc3)c(CCC(=O)O)s2)cc1	-3.2	-2.1	i	-0.4	-0.7	·	·
Cc1ccc(S(=O)(=O)N2[C@@H](c3ccc(C(C)(C)C)cc3)C(C(=O)O)=CC[C@H]2c2ccc(Cl)c(Cl)c2)cc1	7.8	16.7	i	-12.9	·	·	·
O=C(N/N=C/c1c(O)n(Cc2ccccc2)c(=O)c2ccccc12)c1cccnc1	20.2	·	i	42.4*	106.2*	116.9*	119.7*
S=C(Nc1ccc(Cl)cc1)N(CCCN1CCOCC1)Cc1cccs1	1.2	-2.0	i	2.0	57.0*	3.7	4.6
C=CC(C)N1C(=O)S/C(=C\c2ccc(N3CCOCC3)cc2C)C1=O (stereo unspecified)	6.6	-28.1	i	16.6	32.3*	57.0*	63.5*
O=C(COc1cccc(NC(=O)c2cccc([N+](=O)[O-])c2)c1)c1ccc(F)cc1	-2.0	2.3	i	1.5	53.2*	-0.1	3.3
Nc1ccc2c(c1)CCC2=O	3.2	23.0	i	10.7	24.5*	18.3	27.7*
COc1ccc(-n2c(O)c(/C=N/NS(=O)(=O)c3ccc(C)cc3)c3ccccc3c2=O)cc1OC	116.6	·	?	86.5*	108.8*	69.9*	85.8*
COc1ccccc1C1(CCNC(C)c2cccs2)CCOC(C(C)C)C1 (stereo unspecified)	-3.7	-3.1	i	1.9	0.5	·	·
COc1ccccc1OC(=O)Nc1ccc(Cl)cc1	1.1	-4.2	i	0.6	40.6*	4.0	5.5
CCC(C)NCCCOc1ccc(C)cc1OC (stereo unspecified)	-0.4	-1.4	i	-1.1	-2.9	·	·
Cc1ccc(S(=O)(=O)NCCCNS(=O)(=O)c2ccccc2Br)cc1	2.7	-3.9	i	-1.9	·	·	·
O=C(N/N=C/c1ccc(N2CCOCC2)s1)c1ccc(NS(=O)(=O)c2cccs2)cc1	5.2	·	i	29.4	28.8*	77.8*	89.9*
SMILES	CSN inh	Rpn11 block	Myeloid diff 2	HNF4A DNA FP	TPT1 inh	TPT1 inh confirm	RNase T1 counter
CN(C)c1ccc(/C=C(/NC(=O)c2ccccc2)C(=O)NCCN2CCOCC2)cc1	9.1	25.2	i	5.3	48.5*	11.4	17.0
O=C(O)c1ccccc1N/N=C\c1ccnc2ccccc12	4.0	7.2	i	-4.0	24.3*	17.6	29.9*
C#CCSc1nc2[nH]ncc2c(=O)[nH]1	5.2	-0.6	i	1.5	33.2*	4.3	4.6
COc1cc(/C=C2\C(=O)ON=C2c2ccccc2)cc(Cl)c1O	2.1	16.8	i	-2.2	35.4*	122.7*	128.0*
CSc1nsc(/C=C/Nc2ccc(C)c(C)c2)c1C#N	14.2	·	i	96.6	34.2*	66.3*	85.0*
CC1=NN(c2ccccc2)C(=O)/C1=C/C=C/C=C/N(C)C	104.4	·	i	190.4	124.3*	93.6*	102.0*
S=C(NCCCN1CCOCC1)NCCCN1CCOCC1	-2.0	-6.0	i	-1.7	-1.9	·	·
CCOC(=O)C1=C(C)OC(N)=C(C#N)C1c1ccc(O)c(OC)c1 (stereo unspecified)	0.1	6.2	i	0.2	-0.8	·	·
O=C(/C=C/c1cccs1)Nc1nccs1	1.5	8.9	i	2.2	-0.9	·	·
CC(C)c1ccc(S(=O)(=O)NC2CCS(=O)(=O)C2)cc1 (stereo unspecified)	3.7	-7.1	i	-0.8	-0.1	·	·
Cc1nc(C)c(C(=O)OCC(=O)Nc2ccccc2)s1	-3.8	-9.7	i	4.3	·	·	·
CCCOc1ccc(/C=C2/C(=O)ON=C2C)cc1OCC	4.7	1.1	i	-0.4	-2.1	·	·
COc1ccc2c3c([nH]c2c1)C1CC2C(CC(O)C(OC)C2CO)CN1CC3 (stereo unspecified)	-2.9	3.4	i	11.5	-2.2	·	·
COc1cccc(-c2csc(N3CCN(CC(=O)NNC(=O)c4ccc(Br)cc4)CC3)n2)c1	0.1	0.0	i	-2.2	1.0	·	·
Nc1nc(SCc2ccccc2)sc1C(=O)N1CCCCC1	1.6	1.1	i	-0.5	·	·	·
CC(=O)NC(Cc1cccc(F)c1)C(=O)NC1CCN(C(=O)c2ccc(C)cc2)CC1 (stereo unspecified)	-0.6	-1.1	i	-4.5	2.0	·	·
COc1cccc2cc(C(=O)C3=C(O)C(=O)N(c4cc(C)on4)C3c3cccs3)oc12 (stereo unspecified)	13.6	23.0	i	5.5	30.8*	22.8	35.5*
COc1ccc(/C=C/C=C2\NC(=S)NC2=O)cc1	-0.7	17.0	+	15.2	27.8*	18.8	31.9*
CCCCNC(=O)C1(C)CCCCN1C(=O)c1ccc(OC)c(C(F)(F)F)c1 (stereo unspecified)	-2.8	-2.2	i	-0.5	·	·	·
O=C(CSc1nc2ccccc2s1)CSc1nc2ccccc2s1	9.4	6.1	i	-0.3	11.2	·	·
COc1cccc(-c2cccc3c2NC(=O)C3(C)Cc2cccc(F)c2)c1 (stereo unspecified)	0.3	-4.7	i	2.0	·	·	·

Compound activity deposited in PubChem BioAssay by several laboratories.
